The text below walks through data of ChEMBL document CHEMBL3351966, “Structural manipulation on the catecholic fragment of dopamine D(1) receptor agonist 1-phenyl-N-methyl-benzazepines” (Eur J Med Chem, 2014).

In one test the target is D(2) dopamine receptor (Homo sapiens, UniProt P14416). Kind of test: Displacement of [3H]spiperone from human dopamine D2 receptor expressed in HEK293 cell membranes by liquid scintillation counting based competition binding assay. In a few lines:
(§1)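 Competition binding on membranes from stably transfected cell lines ([…]), clones selected with G418. Buffer 50 mM Tris, 4 mM MgCl₂, pH 7.4 with 0.7 nM radioligand and increasing compound concentrations. Duplicate tubes incubated at 30 °C for 50 min, then rapid filtration through GF/B filters and cold-buffer wash. Compounds from 10^-1 M DMSO stock. Ki as mean of three to five experiments, racemates.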
A general note: Displacement assays read how much labelled ligand stays bound in the presence of the test substance.

For test [1], the target named is T1, 5-hydroxytryptamine receptor 1A (Rattus norvegicus, UniProt P19327).
T1 sequence (P19327 whole entry): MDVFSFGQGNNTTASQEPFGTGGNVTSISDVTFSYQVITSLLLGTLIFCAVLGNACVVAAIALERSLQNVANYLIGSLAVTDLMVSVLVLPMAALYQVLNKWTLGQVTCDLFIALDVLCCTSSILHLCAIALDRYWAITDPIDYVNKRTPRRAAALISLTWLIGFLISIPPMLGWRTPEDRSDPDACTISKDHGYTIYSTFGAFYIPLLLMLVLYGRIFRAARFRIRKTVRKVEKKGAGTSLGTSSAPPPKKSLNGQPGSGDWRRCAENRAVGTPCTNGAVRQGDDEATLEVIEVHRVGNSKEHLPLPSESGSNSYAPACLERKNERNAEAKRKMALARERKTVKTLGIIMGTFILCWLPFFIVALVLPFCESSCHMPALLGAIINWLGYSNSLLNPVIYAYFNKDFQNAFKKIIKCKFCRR
Put plainly: Displacement of [3H]8-OH-DPAT from rat 5HT1A receptor expressed in CHO cell membranes by liquid scintillation counting based competition binding assay. The essentials: as §1

Another test concerns the target D(1A) dopamine receptor (Homo sapiens, UniProt P21728). Kind of test: Displacement of [3H]SCH23390 from human dopamine D1 receptor expressed in HEK293 cell membranes by liquid scintillation counting based competition binding assay. In a few lines:
as §1

The target of the next test is D(3) dopamine receptor (Homo sapiens, UniProt P35462). Put plainly: Displacement of [3H]spiperone from human dopamine D3 receptor expressed in HEK293 cell membranes by liquid scintillation counting based competition binding assay. In a few lines: as §1
D(3) dopamine receptor, sequence (P35462 whole entry): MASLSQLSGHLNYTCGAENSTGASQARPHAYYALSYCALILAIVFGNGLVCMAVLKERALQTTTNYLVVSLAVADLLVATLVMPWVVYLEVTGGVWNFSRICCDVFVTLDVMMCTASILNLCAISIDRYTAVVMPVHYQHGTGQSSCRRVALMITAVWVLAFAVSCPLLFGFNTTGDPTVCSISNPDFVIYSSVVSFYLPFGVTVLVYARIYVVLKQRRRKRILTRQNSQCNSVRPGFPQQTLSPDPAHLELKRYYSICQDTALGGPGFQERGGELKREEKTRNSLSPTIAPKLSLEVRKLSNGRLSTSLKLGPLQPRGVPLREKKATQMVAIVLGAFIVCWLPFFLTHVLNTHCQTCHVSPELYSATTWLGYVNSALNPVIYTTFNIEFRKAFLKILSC
The target of test [2] is 5-hydroxytryptamine receptor 2A (Homo sapiens, UniProt P28223). Put plainly: Displacement of [3H]ketanserin from human 5HT2A receptor expressed in HEK293 cell membranes by liquid scintillation counting based competition binding assay. In a few lines: as §1
5-hydroxytryptamine receptor 2A, sequence (P28223 whole entry): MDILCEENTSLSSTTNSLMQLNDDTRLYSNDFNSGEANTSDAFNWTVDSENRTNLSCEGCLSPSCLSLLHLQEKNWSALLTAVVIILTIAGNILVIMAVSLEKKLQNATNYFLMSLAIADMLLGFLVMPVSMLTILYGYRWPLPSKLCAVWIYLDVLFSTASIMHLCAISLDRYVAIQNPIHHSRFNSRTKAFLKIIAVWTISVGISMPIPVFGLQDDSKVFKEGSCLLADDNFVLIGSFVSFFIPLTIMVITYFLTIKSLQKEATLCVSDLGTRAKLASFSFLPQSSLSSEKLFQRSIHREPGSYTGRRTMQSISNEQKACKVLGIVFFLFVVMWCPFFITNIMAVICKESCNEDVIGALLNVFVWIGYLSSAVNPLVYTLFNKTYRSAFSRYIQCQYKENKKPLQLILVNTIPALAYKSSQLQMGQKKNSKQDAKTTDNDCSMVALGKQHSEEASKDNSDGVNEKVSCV

SMILES strings stand for the structures.

D(1A) dopamine receptor, sequence (P21728 whole entry): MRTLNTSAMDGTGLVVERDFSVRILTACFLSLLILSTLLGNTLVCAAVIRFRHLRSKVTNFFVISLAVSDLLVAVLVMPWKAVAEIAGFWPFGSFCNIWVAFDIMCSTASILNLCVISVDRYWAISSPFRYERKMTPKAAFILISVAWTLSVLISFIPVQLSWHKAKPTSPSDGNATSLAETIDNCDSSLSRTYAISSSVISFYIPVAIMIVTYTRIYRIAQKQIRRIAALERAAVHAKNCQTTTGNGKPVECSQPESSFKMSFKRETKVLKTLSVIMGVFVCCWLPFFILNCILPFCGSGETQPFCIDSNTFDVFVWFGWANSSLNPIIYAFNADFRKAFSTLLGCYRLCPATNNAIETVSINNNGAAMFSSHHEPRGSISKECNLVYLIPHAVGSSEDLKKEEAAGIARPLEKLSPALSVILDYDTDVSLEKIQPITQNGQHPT
D(2) dopamine receptor, sequence (P14416 whole entry): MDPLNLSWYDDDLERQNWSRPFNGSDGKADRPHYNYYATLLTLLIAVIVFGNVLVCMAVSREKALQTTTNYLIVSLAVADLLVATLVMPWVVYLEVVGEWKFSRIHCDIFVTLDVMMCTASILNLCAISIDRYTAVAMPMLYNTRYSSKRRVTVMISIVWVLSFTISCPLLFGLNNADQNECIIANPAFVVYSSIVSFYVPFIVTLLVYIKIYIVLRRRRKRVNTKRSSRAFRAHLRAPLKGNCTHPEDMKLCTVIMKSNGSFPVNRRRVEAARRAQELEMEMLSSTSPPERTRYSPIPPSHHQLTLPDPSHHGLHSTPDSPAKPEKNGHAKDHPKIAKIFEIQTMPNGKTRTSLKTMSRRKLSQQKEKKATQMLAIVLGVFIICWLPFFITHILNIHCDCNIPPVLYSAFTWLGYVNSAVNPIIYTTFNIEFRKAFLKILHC

By Ki is commonly meant the equilibrium dissociation constant of an inhibitor or competing ligand from its target. On to `CN1CCc2ccc(O)cc2C(c2ccccc2)C1` (racemic), for which the Ki was more than 1000 nM on D(2) dopamine receptor; more than 1000 nM in test [1]; 207 nM at D(1A) dopamine receptor; more than 1000 nM at D(3) dopamine receptor; 133 nM in test [2].

Regarding `CN1CCc2cc(N)c(O)cc2C(c2ccccc2)C1` (racemic), the Ki on D(2) dopamine receptor is more than 1000 nM; in test [1], more than 1000 nM; at D(1A) dopamine receptor, 334 nM; at D(3) dopamine receptor it was more than 1000 nM; in test [2] it was more than 1000 nM.

Turning to `CN1CCc2cc(O)ccc2C(c2ccccc2)C1` (racemic), the Ki at D(2) dopamine receptor, on D(1A) dopamine receptor and at D(3) dopamine receptor was more than 1000 nM throughout.

Take `CN1CCc2cc(O)c(N)cc2C(c2ccccc2)C1` (racemic): the Ki is more than 1000 nM at D(2) dopamine receptor; more than 1000 nM in test [1]; 351 nM at D(1A) dopamine receptor; more than 1000 nM at D(3) dopamine receptor; more than 1000 nM in test [2].

Turning to `CN1CCc2cc(NCc3ccccc3)c(O)cc2C(c2ccccc2)C1` (racemic), the Ki on D(2) dopamine receptor is more than 1000 nM; in test [1], more than 1000 nM; on D(1A) dopamine receptor it was 665 nM; on D(3) dopamine receptor, more than 1000 nM; in test [2] it was 4.52 nM.

For `CN1CCc2cc(NCc3cccc(Cl)c3)c(O)cc2C(c2ccccc2)C1` (racemic), the Ki at D(2) dopamine receptor was more than 1000 nM; in test [1], 479 nM; at D(1A) dopamine receptor, 277 nM; in test [2], 10.3 nM.

As for `Cc1cccc(CNc2cc3c(cc2O)C(c2ccccc2)CN(C)CC3)c1` (racemic), the Ki on D(2) dopamine receptor was more than 1000 nM; in test [1] it was more than 1000 nM; at D(1A) dopamine receptor it was 370 nM; in test [2], 9.95 nM.

As to `Cc1ccccc1CNc1cc2c(cc1O)C(c1ccccc1)CN(C)CC2` (racemic), the Ki on D(2) dopamine receptor is more than 1000 nM; in test [1], more than 1000 nM; at D(1A) dopamine receptor, 292 nM; in test [2], 192 nM.

Consider `Cc1ccc(CNc2cc3c(cc2O)C(c2ccccc2)CN(C)CC3)cc1` (racemic), for which the Ki on D(2) dopamine receptor was more than 1000 nM; in test [1], more than 1000 nM; on D(1A) dopamine receptor, 756 nM; in test [2] it was 862 nM.

For `CC(=O)Nc1cc2c(cc1O)C(c1ccccc1)CN(C)CC2` (racemic), the Ki on D(2) dopamine receptor and at D(1A) dopamine receptor was more than 1000 nM throughout.

`CN1CCc2cc(-n3cccc3)c(O)cc2C(c2ccccc2)C1` (racemic): the inhibition constant Ki on D(2) dopamine receptor and on D(1A) dopamine receptor was more than 1000 nM in each case.

On to `Cc1ccc(-c2cc3c(cc2O)C(c2ccccc2)CN(C)CC3)cc1` (racemic), for which the Ki at D(2) dopamine receptor, on D(1A) dopamine receptor and at D(3) dopamine receptor was more than 1000 nM each time.

As to `Cc1cccc(-c2cc3c(cc2O)C(c2ccccc2)CN(C)CC3)c1` (racemic), the Ki on D(2) dopamine receptor was more than 1000 nM; in test [1] it was more than 1000 nM; at D(1A) dopamine receptor, 216 nM; at D(3) dopamine receptor, more than 1000 nM; in test [2], 163 nM.

Regarding `Cc1ccccc1-c1cc2c(cc1O)C(c1ccccc1)CN(C)CC2` (racemic), the Ki at D(2) dopamine receptor was more than 1000 nM; at D(1A) dopamine receptor, 912 nM.

Regarding `CN1CCc2cc(-c3ccc4ccccc4c3)c(O)cc2C(c2ccccc2)C1` (racemic), the Ki at D(2) dopamine receptor and on D(1A) dopamine receptor was more than 1000 nM each time.

As to `CN1CCc2cc(-c3ccc(O)cc3)c(O)cc2C(c2ccccc2)C1` (racemic), the Ki on D(2) dopamine receptor was more than 1000 nM; in test [1], more than 1000 nM; at D(1A) dopamine receptor, 349 nM; in test [2], 826 nM.

Take `CN1CCc2cc(O)c(CO)cc2C(c2ccccc2)C1` (racemic): the Ki on D(2) dopamine receptor, on D(1A) dopamine receptor and on D(3) dopamine receptor was more than 1000 nM throughout.

Turning to `CN1CCc2cc(O)c(CN)cc2C(c2ccccc2)C1` (racemic), the Ki on D(2) dopamine receptor, on D(1A) dopamine receptor and on D(3) dopamine receptor was more than 1000 nM in each case.

On to `CN1CCc2cc(N)ccc2C(c2ccccc2)C1` (racemic), for which the Ki on D(2) dopamine receptor, on D(1A) dopamine receptor and at D(3) dopamine receptor was more than 1000 nM throughout.

With `CN1CCc2ccc(N)cc2C(c2ccccc2)C1` (racemic), the Ki on D(2) dopamine receptor was more than 1000 nM; on D(1A) dopamine receptor it was 583 nM; at D(3) dopamine receptor, more than 1000 nM.

On to `CNc1ccc2c(c1)C(c1ccccc1)CN(C)CC2` (racemic), for which the Ki on D(2) dopamine receptor and at D(1A) dopamine receptor was more than 1000 nM each time.

Take `CN1CCc2ccc(N(C)C)cc2C(c2ccccc2)C1` (racemic): the Ki at D(2) dopamine receptor and on D(1A) dopamine receptor was more than 1000 nM in each case.

Regarding `CN1CCc2cc3oc(=O)[nH]c3cc2C(c2ccccc2)C1` (racemic), the Ki on D(2) dopamine receptor and at D(1A) dopamine receptor was more than 1000 nM in each case.

Regarding `CN1CCc2cc3c(cc2C(c2ccccc2)C1)NC(=O)CO3` (racemic), the Ki on D(2) dopamine receptor and on D(1A) dopamine receptor was more than 1000 nM throughout.

On to `CN1CCc2cc3ocnc3cc2C(c2ccccc2)C1` (racemic), for which the Ki at D(2) dopamine receptor and at D(1A) dopamine receptor was more than 1000 nM each time.

With `CN1CCN(c2nc3cc4c(cc3o2)CCN(C)CC4c2ccccc2)CC1` (racemic), the Ki at D(2) dopamine receptor and on D(1A) dopamine receptor was more than 1000 nM in each case.

In the case of `CCN(CC)c1cc2c(cc1O)C(c1ccccc1)CN(C)CC2` (racemic), the Ki at D(2) dopamine receptor, on D(1A) dopamine receptor and on D(3) dopamine receptor was more than 1000 nM throughout.
